Reference: ChEMBL document CHEMBL2396611, “Synthesis and mechanism of hypoglycemic activity of benzothiazole derivatives” (J Med Chem, 2013)
≈ marks a conversion by molar mass, not a printed value. Calls of active or inactive are those of the source. No cut-off for these calls is given here.

Columns and labels:
[1] = tested on: L6; assay: Activation of AMPKalpha in rat L6 cells assessed as phosphorylation at Thr172 after 4 hrs by Western blot analysis; format: cell-based
[2] = target: 5'-AMP-activated protein kinase catalytic subunit alpha-2 (Rattus norvegicus) (UniProt Q09137); assay: Increase in AMPK-mediated myc-tagged GLUT4 translocation in rat L6 cell plasma membrane at 25 uM after 5 hrs by colorimetric analysis
Method in brief: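 L6 lines stably carrying GLUT4myc or GLUT1myc, treated 5 h with test agent or DMSO; insulin given for 30 min. Live myotubes incubated with rabbit anti-c-Myc (1:200), washed, fixed in 3% formaldehyde, then HRP anti-rabbit IgG (1:2000). Developed with OPD and read at 492 nm to give relative surface transporter abundance.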

[3] = target: 5'-AMP-activated protein kinase catalytic subunit alpha-2 (Rattus norvegicus) (UniProt Q09137); assay: Activation of AMPK in rat L6 cells assessed as increase of [3H]dGlc uptake after 5 hrs; format: cell-based
Method in brief: (§1)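 Fully differentiated L6 myotubes preincubated 24 h in αMEM with 2% FCS and 23.0 mmol/L D-glucose, then 4 h serum-free with 0.5% BSA. Compound or DMSO vehicle given for the indicated times or concentrations. Uptake read after 5 min at room temperature in PBS pH 7.4 with 0.1 mmol/L dGlc and 1.3 μCi/mL [3H]dGlc, by scintillation of SDS lysates. Zero-time basal rate set as 100%; n=6.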

[4] = tested on: L6; assay: Effect on total GLUT4 expression in rat L6 cell lysate at 25 uM after 30 mins to 5 hrs by Western blot analysis; format: functional, cell-based
Method in brief: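 Fully differentiated L6 myotubes, preconditioned in αMEM with 23.0 mM D-glucose; insulin exposure 30 min, test exposure 5 h. Whole-cell lysates made in Tris-HCl pH 7.5 buffer with phosphatase and protease inhibitors, 40 min at 4 °C. Protein measured by Bradford, 5-60 µg per lane. Western blot probed with rabbit polyclonal anti-GLUT1 or anti-GLUT4.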

[5] = tested on: L6; assay: Activation of AMPKalpha in rat L6 cells assessed as phosphorylation at Thr172 at 100 uM after 1 hr by Western blot analysis; format: cell-based
Method in brief: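 L6 myotubes exposed for the indicated times to test compound (100 μM in the first series; 50–150 μM in the second) or 4 mM AICAR. Whole-cell lysates immunoblotted for pThr172-AMPKα, AMPKα and α-tubulin; band densities from three independent experiments vs respective controls.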

[6] = Intrinsic clearance in BALB/c mouse liver microsomes at 2 uM; format: ADME, Microsome; settings: read-out: CLH
[7] = target: Cytochrome P450 2D6 (Homo sapiens, UniProt P10635); assay: Inhibition of CYP2D6 (unknown origin) by luminescent based assay; format: ADME
[8] = Lipophilicity, log P of the compound; format: physicochemical; settings: octanol/water
[9] = Half life in BALB/c mouse liver microsomes at 2 uM; format: ADME, Microsome
[10] = tested on: L6; assay: Activation of AMPKalpha in rat L6 cells assessed as phosphorylation at Thr172 at 25 uM after 4 hrs by Western blot analysis relative to control; format: cell-based
Method in brief: (§2)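 L6 myotubes treated 4 h with increasing compound concentrations (5 to 150 μM) or DMSO. Whole-cell lysates immunoblotted for pThr172-AMPKα, AMPKα and α-tubulin; phosphorylation expressed relative to DMSO-treated control.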

[11] = tested on: Mus musculus; assay: Antidiabetic activity in KKAy mouse assessed as reduction of blood glucose level at 30 to 75 mg/kg, sc bid for 4 days; format: functional, organism-based
Method in brief: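 Hyperglycemic KKAy mice injected s.c. twice daily for 4 days with compound at 30 or 75 mg/kg suspended in sesame oil; controls received sesame oil (150 µl). Blood glucose measured at the indicated times, with day-zero levels taken as 100%. n=10 per group, mean ± SEM, compared with oil-treated group.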

[12] = tested on: L6; assay: Activation of AMPKalpha in rat L6 cells assessed as phosphorylation at Thr172 at 50 uM after 4 hrs by Western blot analysis relative to control; format: cell-based; method in brief: as §2
[13] = tested on: L6; assay: Activation of AMPKalpha in rat L6 cells assessed as phosphorylation at Thr172 at 5 uM after 4 hrs by Western blot analysis relative to control; format: cell-based; method in brief: as §2
[14] = Solubility of the compound in water; format: physicochemical; settings: buffer
[15] = target: Cytochrome P450 2C9 (Homo sapiens, UniProt P11712); assay: Inhibition of CYP2C9 (unknown origin) by luminescent based assay; format: ADME
[16] = tested on: L6; assay: Activation of AMPKalpha in rat L6 cells assessed as phosphorylation at Thr172 at 100 uM after 4 hrs by Western blot analysis relative to control; format: cell-based; method in brief: as §2
[17] = target: 5'-AMP-activated protein kinase catalytic subunit alpha-2 (Rattus norvegicus) (UniProt Q09137); assay: Activation of AMPK in rat L6 cells assessed as increase of [3H]dGlc uptake at 10 to 200 uM; format: cell-based; settings: TDE = time-dependent effect; method in brief: as §1
[18] = tested on: L6; assay: Increase of [3H]dGlc uptake in rat L6 cells after 5 hrs in presence of AMPK inhibitor compound C; format: functional, cell-based
Method in brief: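 Differentiated L6 myotubes held 24 h in αMEM with 2% FCS and 23.0 mM D-glucose, then serum-free medium with 0.5% BSA for 4 h. Compound C (5 µM) added 5 h before the uptake assay, alongside 25 µM test agent. Cells rinsed in PBS, then given 0.1 mM dGlc with 1.3 µCi/mL [3H]dGlc in PBS pH 7.4 for 5 min at room temperature. Lysed in 0.1% SDS and counted by scintillation; n=6.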

[19] = tested on: L6; assay: Activation of AMPKalpha in rat L6 cells assessed as phosphorylation at Thr172 at 150 uM after 4 hrs by Western blot analysis relative to control; format: cell-based; method in brief: as §2
[20] = target: 5'-AMP-activated protein kinase catalytic subunit alpha-2 (Homo sapiens) (UniProt P54646); assay: Activation of human recombinant AMPK at 20 uM after 30 mins relative to control
Method in brief: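 Recombinant human full-length AMPK assayed with a commercial luminescent kit. Compound at 20 μM or DMSO vehicle (1% v/v) added to the reaction mix for 30 min at ambient temperature. Activity read by luminometer against a calibration curve; basal activity with DMSO set as 100%.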

[21] = target: 5'-AMP-activated protein kinase catalytic subunit alpha-2 (Rattus norvegicus) (UniProt Q09137); assay: Activation of AMPK in rat L6 cells assessed as increase of [3H]dGlc uptake at 25 uM after 5 hrs in presence of insulin; format: cell-based
Method in brief: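 Myotubes in serum-free αMEM with 0.5% BSA and 23.0 mM D-glucose for 9 h. Compound 25 μM or DMSO (0.1% v/v) given for the last 5 h; insulin 100 nM for the last 20 min. [3H]dGlc uptake read as 5-min PBS pulse with 0.1 mmol/L dGlc; basal rate taken as 100%.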

[22] = target: 5'-AMP-activated protein kinase catalytic subunit alpha-2 (Rattus norvegicus) (UniProt Q09137); assay: Activation of AMPK in rat L6 cells assessed as AS-160 phosphorylation at Thr642 at 25 uM after 3 hrs by Western blot analysis relative to control; format: cell-based
Method in brief: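 Fully differentiated L6 myotubes, preincubated 3 h with or without 5 μM Compound C. Test agents: compound at 25 μM for 3 h, sorbitol 250 mM for 40 min, AICAR 4 mM for 30 min. Whole-cell lysates probed by Western blot for pSer79-ACC, ACC, pThr642-AS-160, AS-160 and α-tubulin; band densities summarized, n=3, vs respective controls.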

Sequence of 5'-AMP-activated protein kinase catalytic subunit alpha-2 (Rattus norvegicus) (Q09137 whole entry): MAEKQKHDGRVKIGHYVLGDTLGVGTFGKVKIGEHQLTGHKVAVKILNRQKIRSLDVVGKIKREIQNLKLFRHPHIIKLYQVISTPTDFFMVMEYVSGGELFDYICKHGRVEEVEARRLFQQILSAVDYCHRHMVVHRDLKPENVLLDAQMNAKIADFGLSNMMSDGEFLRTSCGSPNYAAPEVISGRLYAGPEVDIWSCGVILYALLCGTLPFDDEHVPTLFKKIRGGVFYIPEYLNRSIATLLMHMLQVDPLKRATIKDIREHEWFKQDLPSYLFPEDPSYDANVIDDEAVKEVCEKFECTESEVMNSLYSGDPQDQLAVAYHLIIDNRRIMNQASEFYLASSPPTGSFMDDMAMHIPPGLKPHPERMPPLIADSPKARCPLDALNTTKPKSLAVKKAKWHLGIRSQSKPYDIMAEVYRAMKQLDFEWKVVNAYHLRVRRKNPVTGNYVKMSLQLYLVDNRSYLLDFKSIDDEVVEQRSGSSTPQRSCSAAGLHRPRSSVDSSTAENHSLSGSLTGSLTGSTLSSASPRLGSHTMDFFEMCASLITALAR
Sequence of Cytochrome P450 2D6 (P10635 whole entry): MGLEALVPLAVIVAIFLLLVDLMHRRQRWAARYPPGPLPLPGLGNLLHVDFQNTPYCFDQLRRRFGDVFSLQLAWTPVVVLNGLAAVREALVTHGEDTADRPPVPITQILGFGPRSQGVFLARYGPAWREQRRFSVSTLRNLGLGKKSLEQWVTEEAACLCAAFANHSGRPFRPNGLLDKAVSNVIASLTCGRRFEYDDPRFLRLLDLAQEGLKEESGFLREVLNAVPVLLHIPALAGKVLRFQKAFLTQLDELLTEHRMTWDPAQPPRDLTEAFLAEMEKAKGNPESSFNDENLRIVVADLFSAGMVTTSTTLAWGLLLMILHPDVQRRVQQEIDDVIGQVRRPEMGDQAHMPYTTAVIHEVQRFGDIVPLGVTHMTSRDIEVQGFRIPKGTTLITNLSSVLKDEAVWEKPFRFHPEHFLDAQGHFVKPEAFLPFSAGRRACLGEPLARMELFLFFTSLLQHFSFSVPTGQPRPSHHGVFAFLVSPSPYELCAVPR
Sequence of 5'-AMP-activated protein kinase catalytic subunit alpha-2 (Homo sapiens) (P54646 whole entry, looked up): as the sequence (Q09137 whole entry) above, with V114M, Q150H, I241V, T348S, M355S, V502F, S505T, N509S, A528V, A549T counted along it
Sequence of Cytochrome P450 2C9 (P11712 whole entry): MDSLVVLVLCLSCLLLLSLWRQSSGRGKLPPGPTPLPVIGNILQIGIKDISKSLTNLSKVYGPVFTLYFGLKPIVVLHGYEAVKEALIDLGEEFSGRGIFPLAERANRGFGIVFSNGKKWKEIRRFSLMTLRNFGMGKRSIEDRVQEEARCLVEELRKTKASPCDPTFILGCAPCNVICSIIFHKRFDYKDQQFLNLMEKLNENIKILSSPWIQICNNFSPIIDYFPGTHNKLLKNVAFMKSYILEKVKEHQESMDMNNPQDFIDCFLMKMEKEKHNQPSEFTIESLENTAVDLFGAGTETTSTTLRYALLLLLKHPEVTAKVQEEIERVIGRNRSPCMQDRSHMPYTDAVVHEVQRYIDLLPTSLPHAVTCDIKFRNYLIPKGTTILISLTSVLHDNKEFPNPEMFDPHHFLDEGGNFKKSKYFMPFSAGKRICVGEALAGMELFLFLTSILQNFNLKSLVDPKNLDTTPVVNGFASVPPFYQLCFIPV

CCOc1ccc2nc(SCc3nc4ccccc4s3)sc2c1
Activity [1]: Dose-dependent effect | Activity [2]: Active | Activity [3]: Dose-dependent effect | Activity [4]: inactive | Activity [5]: Active | microsomal CLint at 2 µM [6]: 692 µL/min/mg | inhibition (INH) [7]: 64.4% | logP [8]: 4.34 | half-life at 2 µM [9]: 2.4 min | fold change (FC) [10]: 6.8 | Activity [11]: Active | fold change (FC) [12]: 6 | fold change (FC) [13]: 2 | solubility [14]: 12.1 µM (≈ 4.33 µg/mL) | inhibition (INH) [15]: Not Active | fold change (FC) [16]: 5.2 | Activity [17]: tde | Activity [18]: inactive | fold change (FC) [19]: 7.6 | fold change (FC) [20]: 4.3 | Activity [21]: Active | fold change (FC) [22]: 1.09
